Converted amounts (≈) assume the structure as drawn. The source made the active and inactive calls. No cut-off for these calls is given here.
Key:
Type in all cases: functional
Haemophilus influenzae [1] = test: Antibacterial activity against Haemophilus influenzae ATCC 51907 after 18 to 20 hrs
Summary of the method: (§1)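 MICs followed CLSI guidelines. Strains were grown overnight at 35°C on solid medium. Inocula were prepared with a Prompt system. Compounds were serially diluted twofold in 100% DMSO at 200x and diluted 1:200 into medium, for a final 0.5% DMSO. Plates were incubated at 35°C for 18 to 20 h and read visually. A twofold MIC variation was taken as assay error.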

Streptococcus pneumoniae [2] = test: Antibacterial activity against Streptococcus pneumoniae ATCC BAA-255 after 18 to 20 hrs; summary of the method: as §1
Staphylococcus aureus [3] = test: Antibacterial activity against Staphylococcus aureus ATCC 29213 carrying plasmid expressing GyrB R144I mutant
Staphylococcus aureus [4] = test: Antibacterial activity against Staphylococcus aureus ATCC 29213 carrying plasmid expressing GyrB T173I mutant
Staphylococcus aureus [5] = test: Antibacterial activity against Staphylococcus aureus ATCC 29213 carrying plasmid expressing GyrB T173N mutant
Staphylococcus aureus [6] = test: Antibacterial activity against Staphylococcus aureus ATCC 29213 with GyrB T173I and GrlB T166A mutation after 18 to 20 hrs; summary of the method: as §1
Streptococcus pneumoniae [7] = test: Antibacterial activity against Streptococcus pneumoniae ATCC BAA-255 with ParE T172A mutation after 18 to 20 hrs; summary of the method: as §1
Staphylococcus aureus [8] = test: Antibacterial activity against Staphylococcus aureus ATCC 29213 carrying plasmid expressing wild type GyrB
Staphylococcus aureus [9] = test: Antibacterial activity against Staphylococcus aureus ATCC 29213 with GyrB T173N and GrlB T166A mutation after 18 to 20 hrs; summary of the method: as §1
Haemophilus influenzae [10] = test: Antibacterial activity against novobiocin-resistant Haemophilus influenzae ATCC 51907 with GyrB R140L mutation after 18 to 20 hrs; summary of the method: as §1
Streptococcus pneumoniae [11] = test: Antibacterial activity against Streptococcus pneumoniae ATCC BAA-255 with GyrB T172A and ParE T172A mutation after 18 to 20 hrs; summary of the method: as §1
Staphylococcus aureus [12] = test: Antibacterial activity against Staphylococcus aureus ATCC 29213 with GyrB R144I mutation without plasmid
Staphylococcus aureus [13] = test: Antibacterial activity against Staphylococcus aureus ATCC 29213 with GyrB T173N mutation after 18 to 20 hrs; summary of the method: as §1
Staphylococcus aureus [14] = test: Antibacterial activity against Staphylococcus aureus ATCC 29213 with GyrB T173N mutation without plasmid
Enterococcus faecalis [15] = test: Antibacterial activity against Enterococcus faecalis ATCC 29212 with GyrB T167A and ParE T169A mutation after 18 to 20 hrs; summary of the method: as §1
Streptococcus pneumoniae [16] = test: Antibacterial activity against novobiocin-resistant Streptococcus pneumoniae ATCC BAA-255 with GyrB S127L mutation after 18 to 20 hrs; summary of the method: as §1
Haemophilus influenzae [17] = test: Antibacterial activity against novobiocin-resistant Haemophilus influenzae ATCC 51907 with GyrB R140C mutation after 18 to 20 hrs; summary of the method: as §1
Staphylococcus aureus [18] = test: Antibacterial activity against Staphylococcus aureus ATCC 29213 with GyrB T173I mutation without plasmid
Enterococcus faecalis [19] = test: Antibacterial activity against Enterococcus faecalis ATCC 29212 with ParE T169A mutation after 18 to 20 hrs; summary of the method: as §1
Haemophilus influenzae [20] = test: Antibacterial activity against Haemophilus influenzae ATCC 51907 with GyrB T169I mutation after 18 to 20 hrs; summary of the method: as §1
Haemophilus influenzae [21] = test: Antibacterial activity against novobiocin-resistant Haemophilus influenzae ATCC 51907 with GyrB R140H mutation after 18 to 20 hrs; summary of the method: as §1
Staphylococcus aureus [22] = test: Antibacterial activity against Staphylococcus aureus ATCC 29213 after 18 to 20 hrs; summary of the method: as §1
Staphylococcus aureus [23] = test: Antibacterial activity against Staphylococcus aureus ATCC 29213 with GyrB T173I mutation after 18 to 20 hrs; summary of the method: as §1
Staphylococcus aureus [24] = test: Antibacterial activity against novobiocin-resistant Staphylococcus aureus ATCC 29213 with GyrB R144I mutation after 18 to 20 hrs; summary of the method: as §1
Enterococcus faecalis [25] = test: Antibacterial activity against Enterococcus faecalis ATCC 29212 after 18 to 20 hrs; summary of the method: as §1
Enterococcus faecalis [26] = test: Antibacterial activity against Enterococcus faecalis ATCC 29212 with GyrB T167I mutation after 18 to 20 hrs; summary of the method: as §1
Enterococcus faecalis [27] = test: Antibacterial activity against Enterococcus faecalis ATCC 29212 with GyrB T167I and ParE T169A mutation after 18 to 20 hrs; summary of the method: as §1
Enterococcus faecalis [28] = test: Antibacterial activity against Enterococcus faecalis ATCC 29212 with GyrB T167A mutation after 18 to 20 hrs; summary of the method: as §1
Staphylococcus aureus [29] = test: Antibacterial activity against Staphylococcus aureus ATCC 29213 without plasmid
Streptococcus pneumoniae [30] = test: Antibacterial activity against Streptococcus pneumoniae ATCC BAA-255 with ParE T172I mutation after 18 to 20 hrs; summary of the method: as §1
Staphylococcus aureus [31] = test: Inhibition of RNA synthesis in Staphylococcus aureus ATCC 29213 assessed as [3H]uridine incorporation
Summary of the method: (§2)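 Log-phase cells exposed in duplicate to compound at 5x MIC; labelled-precursor uptake measured over 15 min, stopped with 10% trichloroacetic acid. Incorporation expressed as percent of untreated control (taken as 100%).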

Staphylococcus aureus [32] = test: Inhibition of protein synthesis in Staphylococcus aureus ATCC 29213 assessed as [3H]aminoacid incorporation
Staphylococcus aureus [33] = test: Inhibition of DNA synthesis in Staphylococcus aureus ATCC 29213 assessed as [3H]thymidine incorporation; summary of the method: as §2

Structure (SMILES)	MIC (Haemophilus influenzae [1]) [µg/mL]	MIC (Staphylococcus aureus [3]) [µg/mL]	MIC (Staphylococcus aureus [4]) [µg/mL]	MIC (Staphylococcus aureus [5]) [µg/mL]	MIC (Staphylococcus aureus [6]) [µg/mL]	MIC (Streptococcus pneumoniae [7]) [µg/mL]	MIC (Staphylococcus aureus [8]) [µg/mL]	MIC (Staphylococcus aureus [9]) [µg/mL]	MIC (Haemophilus influenzae [10]) [µg/mL]	MIC (Streptococcus pneumoniae [11]) [µg/mL]	MIC (Staphylococcus aureus [12]) [µg/mL]	MIC (Staphylococcus aureus [13]) [µg/mL]	MIC (Staphylococcus aureus [14]) [µg/mL]	MIC (Enterococcus faecalis [15]) [µg/mL]	MIC (Streptococcus pneumoniae [16]) [µg/mL]	MIC (Haemophilus influenzae [17]) [µg/mL]	MIC (Staphylococcus aureus [18]) [µg/mL]	MIC (Enterococcus faecalis [19]) [µg/mL]	MIC (Haemophilus influenzae [20]) [µg/mL]	MIC (Haemophilus influenzae [21]) [µg/mL]	also measured
CO[C@@H]1[C@@H](OC(N)=O)[C@@H](O)[C@H](Oc2ccc3c(O)c(NC(=O)c4ccc(O)c(CC=C(C)C)c4)c(=O)oc3c2C)OC1(C)C [NOVOBIOCIN]	0.064 (≈ 0.104 µM)	8 (≈ 13.1 µM)	0.5 (≈ 0.816 µM)	0.13 (≈ 0.212 µM)	2 (≈ 3.26 µM)	0.5 (≈ 0.816 µM)	0.13 (≈ 0.212 µM)	0.25 (≈ 0.408 µM)	4 (≈ 6.53 µM)	4 (≈ 6.53 µM)	8 (≈ 13.1 µM)	0.25 (≈ 0.408 µM)	0.25 (≈ 0.408 µM)	16 (≈ 26.1 µM)	8 (≈ 13.1 µM)	8 (≈ 13.1 µM)	2 (≈ 3.26 µM)	8 (≈ 13.1 µM)	0.25 (≈ 0.408 µM)	4 (≈ 6.53 µM)	MIC (Streptococcus pneumoniae [2]): 0.5 µg/mL (≈ 0.816 µM); MIC (Staphylococcus aureus [22]): 0.13 µg/mL (≈ 0.212 µM); MIC (Staphylococcus aureus [23]): 1 µg/mL (≈ 1.63 µM); MIC (Staphylococcus aureus [24]): 8 µg/mL (≈ 13.1 µM); MIC (Enterococcus faecalis [25]): 8 µg/mL (≈ 13.1 µM); MIC (Enterococcus faecalis [26]): 32 µg/mL (≈ 52.2 µM); MIC (Enterococcus faecalis [27]): 16 µg/mL (≈ 26.1 µM); MIC (Enterococcus faecalis [28]): 16 µg/mL (≈ 26.1 µM); MIC (Staphylococcus aureus [29]): 0.13 µg/mL (≈ 0.212 µM); MIC (Streptococcus pneumoniae [30]): 0.5 µg/mL (≈ 0.816 µM)
O=C(O)c1cn(C2CC2)c2cc(N3CCNCC3)c(F)cc2c1=O [CIPROFLOXACIN]	0.004 (≈ 0.0121 µM)	0.25 (≈ 0.754 µM)	0.25 (≈ 0.754 µM)	0.25 (≈ 0.754 µM)	0.25 (≈ 0.754 µM)	0.25 (≈ 0.754 µM)	0.25 (≈ 0.754 µM)	0.25 (≈ 0.754 µM)	0.004 (≈ 0.0121 µM)	0.25 (≈ 0.754 µM)	0.25 (≈ 0.754 µM)	0.25 (≈ 0.754 µM)	0.25 (≈ 0.754 µM)	0.5 (≈ 1.51 µM)	0.25 (≈ 0.754 µM)	0.004 (≈ 0.0121 µM)	0.25 (≈ 0.754 µM)	1 (≈ 3.02 µM)	0.004 (≈ 0.0121 µM)	0.004 (≈ 0.0121 µM)	Activity (Staphylococcus aureus [31]): inactive; Activity (Staphylococcus aureus [32]): inactive; MIC (Staphylococcus aureus [22]): 0.25 µg/mL (≈ 0.754 µM); MIC (Staphylococcus aureus [23]): 0.25 µg/mL (≈ 0.754 µM); MIC (Staphylococcus aureus [24]): 0.25 µg/mL (≈ 0.754 µM); MIC (Enterococcus faecalis [25]): 1 µg/mL (≈ 3.02 µM); MIC (Enterococcus faecalis [26]): 1 µg/mL (≈ 3.02 µM); Activity (Staphylococcus aureus [33]): Active; MIC (Enterococcus faecalis [27]): 0.5 µg/mL (≈ 1.51 µM); MIC (Enterococcus faecalis [28]): 0.5 µg/mL (≈ 1.51 µM); MIC (Staphylococcus aureus [29]): 0.25 µg/mL (≈ 0.754 µM)

— ChEMBL document CHEMBL1142193, “Dual targeting of GyrB and ParE by a novel aminobenzimidazole class of antibacterial compounds” (2007)
